The nature of data set [1]: Inhibition of Wnt/beta-catenin signaling pathway in HEK293T cells incubated for 24 hrs by dual-Glo luciferase assay. Conditions: Homo sapiens, HEK-293T. It is filed as cell-based. The method in brief: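 Luciferase-based WNT/β-catenin pathway reporter in human HEK293 cells, run as in earlier work with a reference tankyrase inhibitor included. Each concentration tested in triplicate. IC50 derived by curve fitting, with T/F-tests applied to the fit.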

Data set [2] deals with COLO 320DM. Put plainly: Inhibition of Wnt/beta-catenin signaling pathway in human COLO 320DM cells assessed as stabilization of AXIN2 at 0.1 to 100 nM by immunoblot analysis. It is filed as cell-based. The following applies: dose 0.1-100 nM. For orientation: A western blot detects proteins with antibodies after separation by electrophoresis.
Data set [3] has as its system COLO 320DM. Nature of the data set: Inhibition of Wnt/beta-catenin signaling pathway in human COLO 320DM cells assessed as reduction in APCDD1 level qRT-PCR analysis. It is filed as cell-based. The following applies: dose 0.1-100 nM. Background: Real-time PCR tracks product formation cycle by cycle.
The test system of data set [4] is COLO 320DM. Put plainly: Inhibition of Wnt/beta-catenin signaling pathway in human COLO 320DM cells assessed as stabilization of AXIN1 at 0.1 to 100 nM by immunoblot analysis. The class given is cell-based. The following applies: dose 0.1-100 nM.
The test system of data set [5] is COLO 320DM. Nature of the data set: Inhibition of Wnt/beta-catenin signaling pathway in human COLO 320DM cells assessed as reduction in cytoplasmic beta-catenin level at 0.1 to 100 nM by immunoblot analysis. Conditions: dose 0.1-100 nM. It is filed as cell-based.
Data set [6] deals with COLO 320DM. Put plainly: Inhibition of Wnt/beta-catenin signaling pathway in human COLO 320DM cells assessed as reduction in NKD1 level qRT-PCR analysis. It is filed as cell-based. The following applies: dose 0.1-100 nM.
Data set [7] deals with COLO 320DM. Put plainly: Inhibition of Wnt/beta-catenin signaling pathway in human COLO 320DM cells assessed as reduction in nuclear beta-catenin level at 0.1 to 100 nM by immunoblot analysis. It is filed as cell-based. Conditions: dose 0.1-100 nM.
Data set [8] has as its system COLO 320DM. Put plainly: Inhibition of Wnt/beta-catenin signaling pathway in human COLO 320DM cells assessed as effect on TNKS1/2 level by immunoblot analysis. It is filed as cell-based. The following applies: dose 0.1-100 nM.
Data set [9] has as its system Salmonella typhimurium. Nature of the data set: Genotoxicity in Salmonella typhimurium TA98 in presence of rat liver S9 fraction by Ames test. The class given is toxicity, organism-based. The following applies: salmonella enterica subsp. enterica serovar typhimurium. (The Ames test uses bacterial strains that need an amino acid and regain growth without it when mutated back.)

Data set [10] deals with COLO 320DM. Put plainly: Inhibition of Wnt/beta-catenin signaling pathway in human COLO 320DM cells assessed as reduction in AXIN2 level qRT-PCR analysis. The class given is cell-based. The following applies: dose 0.1-100 nM.
The subject of data set [11] is COLO 320DM. Nature of the data set: Inhibition of Wnt/beta-catenin signaling pathway in human COLO 320DM cells assessed as reduction in DKK1 level qRT-PCR analysis. Conditions: dose 0.1-100 nM. The class given is cell-based.
Data set [12] has as its system Salmonella typhimurium. Nature of the data set: Genotoxicity in Salmonella typhimurium TA100 in presence of rat liver S9 fraction by Ames test. Conditions: salmonella enterica subsp. enterica serovar typhimurium. The class given is toxicity, organism-based.
Data set [13] concerns the target T1, Nuclear receptor subfamily 1 group I member 2 (Homo sapiens, UniProt O75469).
T1 sequence (O75469 whole entry): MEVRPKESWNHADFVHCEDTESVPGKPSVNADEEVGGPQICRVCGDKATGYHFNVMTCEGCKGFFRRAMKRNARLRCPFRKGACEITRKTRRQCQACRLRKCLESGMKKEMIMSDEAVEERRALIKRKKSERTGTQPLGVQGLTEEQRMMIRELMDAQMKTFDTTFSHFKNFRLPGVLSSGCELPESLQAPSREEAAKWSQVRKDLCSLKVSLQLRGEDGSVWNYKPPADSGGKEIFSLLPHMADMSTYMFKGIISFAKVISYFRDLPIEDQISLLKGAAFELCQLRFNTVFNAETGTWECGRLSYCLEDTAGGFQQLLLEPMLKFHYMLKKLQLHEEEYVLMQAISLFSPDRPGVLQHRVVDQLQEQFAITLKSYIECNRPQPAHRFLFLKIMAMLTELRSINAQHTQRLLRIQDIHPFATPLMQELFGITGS
Nature of the data set: Inhibition of PXR (unknown origin) at 100 uM.

Data set [14] is described as follows: Apparent permeability across apical to basolateral side in human Caco-2 cells at 10 uM incubated for 120 mins by LC-MS/MS analysis. The class given is ADME, cell-based.
Data set [15] in a line: Metabolic stability in human liver microsomes assessed as intrinsic clearance measured per mg protein incubated up to 60 mins in presence of NADPH by UPLC-MS/MS analysis. It is filed as ADME, Microsome. The following applies: read-out: […].
Data set [16] can be described thus: Metabolic stability in mouse liver microsomes assessed as intrinsic clearance measured per mg protein incubated up to 60 mins in presence of NADPH by UPLC-MS/MS analysis. It is filed as ADME, Microsome. The following applies: read-out: CLH.

The structures appear in SMILES notation. The source made the active and inactive calls. The calls are words filed in the database; no cut-off is given here. Bounds are passed on as bounds.

In data set [1], `CCOc1ccc(-c2nnc([C@H]3C[C@H](NC(=O)c4ccnc5cc(F)cnc45)C3)n2-c2ccccc2F)nc1` had an IC50 of 170 pM.
On to `CCOc1ccc(-c2nnc([C@H]3C[C@H](NC(=O)c4cccc5nccnc45)C3)n2-c2ccccc2F)nc1`, for which the inhibition entry in data set [2], in [4], in data set [5] and in [7] was “Active” each time. Further, the inhibition entry in data set [3], in [6], in [8], in data set [10] and in data set [11] was “Dose-Dependent Effect” throughout. The Activity result in data set [9] and in data set [12] was “Non-Toxic” each time. In data set [13], the IC50 entry is “Not Active”.
Compound `CCOc1ccc(-c2nnc([C@H]3C[C@H](NC(=O)c4ccnc5cccnc45)C3)n2-c2ccccc2F)nc1` yielded an IC50 in data set [1] of 630 pM.
Take `CCOc1ccc(-c2nnc([C@H]3C[C@H](NC(=O)c4ccccn4)C3)n2-c2ccccc2F)nc1`: in data set [14], the Papp A→B at 2 h, 10 µM is 39.5 ×10⁻⁶ cm/s. Besides, the values for the microsomal CLint in data set [15] and in data set [16] were less than 5 µL/min/mg and 27 µL/min/mg, respectively. The Activity entry in data set [9] and in [12] was “Non-Toxic” in each case.

What is called IC50 is the concentration needed to halve the response being measured. A higher IC50 goes with lower potency. As usually defined, the Papp A→B is the apparent permeability from the apical to the basolateral side of a cell layer.

Values taken from ChEMBL document CHEMBL5029189, “Development of a 1,2,4-Triazole-Based Lead Tankyrase Inhibitor: Part II” (J Med Chem, 2021).
